Experimental data taken from ChEMBL document CHEMBL1132375, “Synthesis and biochemical evaluation of 3-fluoromethyl-1,2,3, 4-tetrahydroisoquinolines as selective inhibitors of phenylethanolamine N-methyltransferase versus the alpha(2)-adrenoceptor” (J Med Chem, 1999).

Key:
[1] = biological target: Adrenergic receptor alpha-2 (Rattus norvegicus) (UniProt P22086+P19328+P22909); experiment: Ratio for binding affinity towards alpha-2 adrenoceptor to PNMT; assay type: protein assay
How it was run: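 Ratio of α2-adrenoceptor Ki (rat cortex, [3H]clonidine binding) to PNMT Ki (bovine adrenal enzyme, radiochemical assay with phenylethanolamine substrate).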

[2] = biological target: T1, Adrenergic receptor alpha-2 (Rattus norvegicus, UniProt P22086+P19328+P22909); experiment: Compound was tested in vitro for its affinity towards rat Alpha-2 adrenergic receptor; assay type: protein assay
T1 sequence (P22086 whole entry): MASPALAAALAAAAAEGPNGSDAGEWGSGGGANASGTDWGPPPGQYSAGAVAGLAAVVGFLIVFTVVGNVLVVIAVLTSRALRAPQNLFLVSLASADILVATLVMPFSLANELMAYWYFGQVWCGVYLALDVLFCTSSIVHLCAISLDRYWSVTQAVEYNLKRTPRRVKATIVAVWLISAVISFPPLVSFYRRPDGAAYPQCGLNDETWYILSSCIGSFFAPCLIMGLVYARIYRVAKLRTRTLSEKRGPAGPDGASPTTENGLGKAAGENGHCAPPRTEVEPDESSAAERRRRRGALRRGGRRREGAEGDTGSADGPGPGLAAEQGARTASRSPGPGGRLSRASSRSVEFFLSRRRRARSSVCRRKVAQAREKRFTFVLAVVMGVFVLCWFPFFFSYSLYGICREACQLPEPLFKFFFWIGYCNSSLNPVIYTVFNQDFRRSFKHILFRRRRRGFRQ
T1 sequence (P19328 whole entry): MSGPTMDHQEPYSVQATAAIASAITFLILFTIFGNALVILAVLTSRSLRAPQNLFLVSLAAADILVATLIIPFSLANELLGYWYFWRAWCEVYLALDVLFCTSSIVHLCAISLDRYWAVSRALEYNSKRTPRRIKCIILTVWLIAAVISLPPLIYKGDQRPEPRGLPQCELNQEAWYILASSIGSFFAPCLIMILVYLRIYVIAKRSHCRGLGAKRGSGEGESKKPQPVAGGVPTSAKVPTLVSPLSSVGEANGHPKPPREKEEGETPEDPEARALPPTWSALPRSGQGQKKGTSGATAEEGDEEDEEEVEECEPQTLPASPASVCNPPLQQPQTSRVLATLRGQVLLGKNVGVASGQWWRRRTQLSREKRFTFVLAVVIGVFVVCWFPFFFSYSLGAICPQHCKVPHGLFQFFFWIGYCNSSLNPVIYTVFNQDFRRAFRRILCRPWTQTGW
T1 sequence (P22909 whole entry): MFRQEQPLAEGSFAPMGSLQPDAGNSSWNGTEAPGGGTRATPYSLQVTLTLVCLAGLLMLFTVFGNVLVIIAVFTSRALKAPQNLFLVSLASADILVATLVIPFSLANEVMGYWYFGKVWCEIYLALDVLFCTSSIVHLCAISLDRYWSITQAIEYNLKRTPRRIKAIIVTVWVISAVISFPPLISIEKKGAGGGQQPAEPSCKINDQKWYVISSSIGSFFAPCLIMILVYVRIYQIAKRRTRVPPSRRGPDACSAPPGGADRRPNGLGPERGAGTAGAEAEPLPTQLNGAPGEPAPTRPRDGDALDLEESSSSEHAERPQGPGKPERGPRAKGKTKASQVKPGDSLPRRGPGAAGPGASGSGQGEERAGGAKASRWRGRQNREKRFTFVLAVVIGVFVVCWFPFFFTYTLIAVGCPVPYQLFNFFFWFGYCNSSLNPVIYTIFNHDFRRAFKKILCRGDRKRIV
How it was run: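 Membranes from male Sprague-Dawley rat cortex, homogenized in ice-cold 50 mM Tris/HCl pH 7.7 and washed by three 50000g spins. Incubated with [3H]clonidine (final 2.0 nM) and varied inhibitor concentrations, 25 °C for 30 min, then vacuum-filtered on GF/B and counted. Nonspecific binding with 2 μM phentolamine. IC50 by log-probit, converted to Ki = IC50/(1+[clonidine]/KD).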

[3] = biological target: T2, Phenylethanolamine N-methyltransferase (Bos taurus, UniProt P10938); experiment: Affinity for bovine Phenylethanolamine N-Methyltransferase
T2 sequence (P10938 whole entry): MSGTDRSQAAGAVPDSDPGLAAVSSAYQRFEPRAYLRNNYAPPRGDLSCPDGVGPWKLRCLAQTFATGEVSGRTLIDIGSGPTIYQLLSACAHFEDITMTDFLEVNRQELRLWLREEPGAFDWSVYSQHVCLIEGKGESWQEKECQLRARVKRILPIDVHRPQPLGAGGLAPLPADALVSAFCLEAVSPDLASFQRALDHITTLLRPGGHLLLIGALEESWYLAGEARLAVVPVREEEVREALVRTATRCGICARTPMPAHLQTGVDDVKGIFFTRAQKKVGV

[4] = biological target: T2, Phenylethanolamine N-methyltransferase; experiment: Affinity for bovine Phenylethanolamine N-Methyltransferase (PNMT)

FC(F)(F)C1Cc2ccc(Br)cc2CN1 (centres undefined)
Ratio [1]: 1900

NS(=O)(=O)c1ccc2c(c1)CNC(CF)C2 (centres undefined)
Ki [2]: 680000 nM
Ratio [1]: 1000
Ki [3]: 660 nM

O=[N+]([O-])c1ccc2c(c1)CNC(CF)C2 (centres undefined)
Ki [2]: 76000 nM
Ratio [1]: 140
Ki [3]: 540 nM

O=S(=O)(NCc1ccccc1)c1ccc2c(c1)CNC(CF)C2 (centres undefined)
Ki [2]: 110000 nM
Ratio [1]: 17
Ki [3]: 6500 nM

FCC1Cc2ccc(Br)cc2CN1 (centres undefined)
Ki [2]: 6400 nM
Ratio [1]: 10
Ki [4]: 640 nM

FCC1Cc2ccc(N=C=S)cc2CN1 (centres undefined)
Ki [2]: 22000 nM
Ratio [1]: 39
Ki [4]: 570 nM

Clc1ccc2c(c1Cl)CNCC2
Ratio [1]: 0.095

CS(=O)(=O)c1ccc2c(c1)CNC(CF)C2 (centres undefined)
Ki [2]: 230000 nM
Ratio [1]: 140
Ki [3]: 1600 nM

FCC1Cc2ccc(I)cc2CN1 (centres undefined)
Ki [2]: 7100 nM
Ratio [1]: 34
Ki [3]: 210 nM

FCC1Cc2ccccc2CN1 (centres undefined)
Ki [2]: 3800 nM
Ratio [1]: 2.5
Ki [4]: 1500 nM

CS(=O)(=O)c1ccc2c(c1)CNC(CO)C2 (centres undefined)
Ratio [1]: 1000

COc1ccc2c3c([nH]c2c1)C=NCC3
Ratio [1]: 4.4

CC1Cc2ccccc2CN1 (centres undefined)
Ratio [1]: 0.36

FCC1Cc2ccc(C(F)(F)F)cc2CN1 (centres undefined)
Ki [2]: 41000 nM
Ratio [1]: 130
Ki [4]: 320 nM

CCC1Cc2ccccc2CN1 (centres undefined)
Ratio [1]: 0.028

CNS(=O)(=O)c1ccc2c(c1)CNC(CF)C2 (centres undefined)
Ki [2]: 310000 nM
Ratio [1]: 130
Ki [3]: 2400 nM

NS(=O)(=O)c1ccc2c(c1)CNC(CO)C2 (centres undefined)
Ratio [1]: 4100

N#Cc1ccc2c(c1)CNC(CF)C2 (centres undefined)
Ki [2]: 460000 nM
Ratio [1]: 420
Ki [3]: 1100 nM

[N-]=[N+]=Nc1ccc2c(c1)CNC(CF)C2 (centres undefined)
Ki [2]: 47000 nM
Ratio [1]: 28
Ki [4]: 1700 nM

O=S(=O)(Nc1ccc(Cl)cc1)c1ccc2c(c1)CNC(CF)C2 (centres undefined)
Ki [2]: 160000 nM
Ratio [1]: 220
Ki [3]: 740 nM

CS(=O)(=O)c1ccc2c(c1)CNC(C(F)(F)F)C2 (centres undefined)
Ratio [1]: 110

OCC1Cc2ccccc2CN1 (centres undefined)
Ratio [1]: 6

COCC1Cc2ccccc2CN1 (centres undefined)
Ratio [1]: 0.3
